The source made the active and inactive calls. No cut-off for these calls is given here. Where a SMILES comes first, the peptide text is derived from it. Bridges are numbered along the chain shown (N, C = ends). [ ]: non-standard residue; d: D form. The star is where a group is joined. X1 = CC[C@H](C)CCCCC(=O)*; Dab = NCC[C@H](N)C(=O)O
How the values were obtained:
[1] = tested on: Staphylococcus aureus; assay: Bactericidal activity against methicillin resistant Staphylococcus aureus ATCC BAA 1556 assessed as inhibition of bacterial growth at 4 times of MIC incubated for 3 hrs by Time kill assay; type: functional
In short: (§1)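 Aliquots taken every 30 min for 4 h and plated on agar for viable colony counts. Two independent experiments in triplicate.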

[2] = tested on: Lipid bilayer; assay: Induction of membrane disruption in mammalian membrane mimic DOPC/cholesterol (10:1) large unilamellar vesicles assessed as induction of dye leakage at 50 ug/ml measured after 100 mins by calcein dye based analysis; type: cell membranes; conditions: dose 50.0 µg/ml
In short: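 LUVs loaded with calcein: DOPC/DOPG 7:3 w/w (bacterial mimic) or DOPC/cholesterol 10:1 w/w (mammalian mimic). Mixed 1:1 by volume with peptide at 5, 10, 20, 30 or 50 μg/mL. Fluorescence (ex 490/em 520 nm) read every 10 min for 100 min. Leakage expressed relative to 10% Triton X-100 lysis (100%), after subtracting liposome background. Triplicate.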

[3] = tested on: Cell membrane; assay: Disruption of cell membrane in methicillin resistant Staphylococcus aureus ATCC BAA 1556 assessed as increase in PI fluorescence intensity at MIC measured after 1 hrs by PI staining based flow cytometric analysis; type: subcellular
In short: (§2)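 Mid-log cells grown in Mueller Hinton broth, washed in 10 mM Tris pH 7.4, 10^7 CFU/mL, treated at MIC and 4× MIC for 1 h. Pelleted, washed, PI-stained for 15 min at 37 °C in the dark, then counted by flow cytometry for % PI-positive cells. PBS-treated cells as negative control, 10% Triton X-100 as positive control. Run in triplicate; two-tailed unpaired t-test.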

[4] = tested on: Cell membrane; assay: Disruption of cell membrane in methicillin resistant Staphylococcus aureus ATCC BAA 1556 assessed as increase in PI fluorescence intensity at 4 times of MIC measured after 1 hrs by PI staining based flow cytometric analysis; in short: as §2
[5] = tested on: Cell membrane; assay: Disruption of cell membrane in Escherichia coli ATCC BAA-2452 assessed as increase in PI fluorescence intensity at 4 times of MIC measured after 1 hrs by PI staining based flow cytometric analysis; type: subcellular
In short: (§3)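 Mid-log E. coli ATCC BAA-2452 grown in Mueller Hinton broth, washed thrice and resuspended at 10^7 CFU/mL in 10 mM Tris pH 7.4. […] Controls: PBS (negative) and 10% Triton X-100 (positive). Triplicate; two-tailed unpaired t-test.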

[6] = tested on: Cell membrane; assay: Disruption of cell membrane in Escherichia coli ATCC BAA-2452 assessed as increase in PI fluorescence intensity at MIC measured after 1 hrs by PI staining based flow cytometric analysis; type: subcellular; in short: as §3
[7] = tested on: Escherichia coli; assay: Bactericidal activity against […] Escherichia coli ATCC BAA 2452 assessed as inhibition of bacterial growth at 4 times of MIC incubated for 2.5 hrs by Time kill assay; type: functional; in short: as §1

SMILES	inhibition (INH) [1]	Activity [2]	Activity [3]	Activity [4]	Activity [5]	Activity [6]	inhibition (INH) [7]
CCCCCCCCCC(=O)N[C@@H](Cc1c[nH]c2ccccc12)C(=O)N[C@H](CC(N)=O)C(=O)N[C@@H](CC(=O)O)C(=O)N[C@@H]1C(=O)NCC(=O)N[C@@H](CCCN)C(=O)N[C@@H](CC(=O)O)C(=O)N[C@H](C)C(=O)N[C@@H](CC(=O)O)C(=O)NCC(=O)N[C@H](CO)C(=O)N[C@@H]([C@H](C)CC(=O)O)C(=O)N[C@@H](CC(=O)c2ccccc2N)C(=O)O[C@@H]1C	100%	7%	inactive	inactive	inactive	inactive	–
CC[C@H](C)CCCCC(=O)N[C@@H](CCN)C(=O)N[C@H](C(=O)N[C@@H](CCN)C(=O)N[C@H]1CCNC(=O)[C@H]([C@@H](C)O)NC(=O)[C@H](CCN)NC(=O)[C@H](CCN)NC(=O)[C@H](CC(C)C)NC(=O)[C@@H](Cc2ccccc2)NC(=O)[C@H](CCN)NC1=O)[C@@H](C)O (X1-[Dab]T[Dab][Dab][Dab][dF]L[Dab][Dab]T; lactam 4-C)	–	–	–	–	–	–	100%
